Data taken from ChEMBL document CHEMBL1148462, “A novel class of phosphonate nucleosides. 9-[(1-phosphonomethoxycyclopropyl)methyl]guanine as a potent and selective anti-HBV agent” (J Med Chem, 2004).
Values belong to the molecule of their own block, whether it stands above or below them.

Key:
[1] = tested on: HepG2; assay: (§1) Compound tested for anti-HBV (hepatitis B virus) activity in HepG2 2.2.15 cell line; assay type: functional, cell-based; conditions: Homo sapiens
How it was run: (§2)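 HBV-producing HepG2 2.2.15 cells cultured in DMEM/10% FBS with 400 μg/mL G418, seeded at 1.5 × 10⁴ cells/well and grown 2 days to 80–90% confluence. Medium then switched to 2% FBS. Compounds at 0–100 μM (fivefold steps) added every other day for 9 days. Day-10 supernatant boiled, serially diluted and HBV DNA quantified by TaqMan real-time PCR (40 cycles) to derive EC50.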

[2] = tested on: HepG2; assay: Cytotoxic activity in HepG2 2.2.15 cell line; assay type: functional; conditions: Homo sapiens
[3] = tested on: HepG2; assay: as §1; assay type: functional; conditions: Homo sapiens; how it was run: as §2
[4] = Oral bioavailability in rat; assay type: ADME, organism-based; conditions: in vivo
[5] = tested on: Human immunodeficiency virus 1; assay: Concentration required for inhibition of replication of human immunodeficiency virus (HIV-1); assay type: functional
[6] = tested on: Human alphaherpesvirus 1; assay: […] of herpes simplex virus (HSV-1)

SMILES: CCNc1nc(N)nc2c1ncn2CC1(OCP(=O)(O)O)CC1
EC50 [1]: > 30 µM | CC50 [2]: > 1000 µM

SMILES: CCOc1nc(N)nc2c1ncn2CC1(OCP(=O)(O)O)CC1
EC80 [3]: 3 µM | EC50 [1]: 0.5 µM | CC50 [2]: > 1000 µM

SMILES: Cc1cn(CC2(OCP(=O)(O)O)CC2)c(=O)[nH]c1=O
EC50 [1]: > 30 µM | CC50 [2]: > 1000 µM

SMILES: Nc1nc(Cl)c2ncn(CC3(OCP(=O)(O)O)CC3)c2n1
EC80 [3]: 7.5 µM | EC50 [1]: 1.5 µM | CC50 [2]: > 1000 µM

SMILES: Cc1nc(N)nc2c1ncn2CC1(OCP(=O)(O)O)CC1
EC50 [1]: 8 µM | CC50 [2]: > 1000 µM

SMILES: Nc1ncnc2c1ncn2CCOCP(=O)(O)O [ADEFOVIR]
EC80 [3]: 44 µM | EC50 [1]: 2 µM

The next lines start with results.

EC50 [1]: 8 µM
SMILES: Nc1ncnc2c1ncn2CC1(OCP(=O)(O)O)CC1
CC50 [2]: > 1000 µM

EC50 [1]: 4 µM | bioavailability [4]: > 5%
SMILES: Nc1ncc2ncn(CC3(OCP(=O)(O)O)CC3)c2n1 [BESIFOVIR]
CC50 [2]: > 1000 µM

EC50 [1]: 0.5 µM
SMILES: Nc1nc(O)c2ncn(CC3(OCP(=O)(O)O)CC3)c2n1 [LB80317]
Inhibition [5]: > 30 µM | EC80 [3]: 2.3 µM | CC50 [2]: > 1000 µM | Inhibition [6]: > 30 µM
